Sampled rows, rich in hits. Any-hit rate of the full collection: about 2.5%.
SR-BI DiI inh: inhibitors of mouse SR-BI mediated HDL lipid uptake; Q61009; ldlA[mSR-BI] CHO cells, DiI-HDL uptake fluorescence, 3 h; inhibition, % at 12.5 µM; 320,000 compounds, 0.96% hits; AID 488896;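 active = mean replicate inhibition of at least 70% and a set share of replicates each scoring 70 or more; inconclusive = meets just one of the two criteria; inactive = fails both criteria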;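 note: 0% = median of neutral control wells and 100% = median of positive control wells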
dFosB act-1: enhances mouse delta FosB homodimer DNA binding; P13346; purified delta FosB, TAMRA-CDK5 oligo fluorescence polarization; percent of positive-control signal above neutral wells; activation, % at 25 µM; 340,000 compounds, 0.99% hits;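 active = mean activation above about 17%, with every replicate also reaching it, limit read from the data, passing the limit was not always enough; inconclusive = only one of the two conditions met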
Target sequence (P13346 whole entry, looked up): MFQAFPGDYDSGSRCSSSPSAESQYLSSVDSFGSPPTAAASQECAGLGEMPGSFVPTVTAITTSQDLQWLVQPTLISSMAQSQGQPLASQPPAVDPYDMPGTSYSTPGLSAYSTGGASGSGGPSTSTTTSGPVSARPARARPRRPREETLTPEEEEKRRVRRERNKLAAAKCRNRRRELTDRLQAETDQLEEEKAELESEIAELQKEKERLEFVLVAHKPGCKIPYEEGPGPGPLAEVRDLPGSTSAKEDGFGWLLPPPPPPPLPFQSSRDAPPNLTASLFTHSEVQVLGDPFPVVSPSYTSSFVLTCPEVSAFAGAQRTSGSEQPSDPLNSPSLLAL
SR-BI uptake up: activators of SR-BI mediated HDL lipid uptake | CHO ldlA[mSR-BI] cells, DiI-HDL uptake fluorescence, 3 h; 100 = double the neutral-control signal | activation, % at 12.5 µM | 320,000 compounds, 0.096% hits | AID 504775;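 active = mean replicate activation of at least 60% and every replicate at or above 60%; inconclusive = mean or all-replicate condition met, but not both; inactive = mean below 60% and not all replicates reaching 60%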;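 note: 0% = median plate neutral-control signal and 100% = twice that signal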
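Test system: SR-BI-overexpressing, LDLR-lacking CHO cells; Medium: Ham's F12 with 0.5% BSA, HEPES 25 mM, pH 7.4; Schedule: 3 h, 37 °C; Technique: bottom-read fluorescence, 550/595 nm.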
CDK5 p35 inh: inhibitors of human CDK5/p35 kinase | 330,000 compounds, 0.01% hits | Recombinant CDK5/p35, ADP-Glo luminescence, 60 min | Q00535+Q15078 | inhibition, % at 10 µM;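 active = highest replicate inhibition of at least 50% and at least 75% of replicates reaching 50%; inconclusive = only one of the two criteria met; inactive = both criteria failed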;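 note: plate controls were DMSO neutral control for no effect and GW8510 at 10 µM for full effect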
Dyrk1A ADPGlo: blocks rat Dyrk1A kinase activity; Q63470; ADP-Glo luminescence, NFATc1 peptide; inhibition, % at 12.5 µM; 310,000 compounds, 0.43% hits; AID 504441;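 note: plate controls were vehicle with enzyme for no effect and no enzyme for full effect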
NSD2 HMT inh: NSD2 (human) methyltransferase inhibition. O96028. NSD2 peptide methylation, AlphaScreen, 120 min. inhibition, % at 12.5 µM. 310,000 compounds, 0.54% hits
dFosB act-2: enhances mouse delta FosB homodimer binding to DNA. shares compounds with dFosB act-1. purified delta FosB, TAMRA-CDK5 oligo fluorescence polarization; normalised: neutral wells 0, positive control 100. activation, % at 24.9 µM. 2,400 tested, under 10 active. AID 588690;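 active = highest replicate activation at or above 34% and every replicate reaching that threshold; inconclusive = meets only one of the two criteria; inactive = meets neither criterion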;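 note: higher polarization means more probe DNA bound by delta FosB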
An asterisk follows results filed as active; ? = inconclusive; . = no result given. Cut-off read from the data, not from the text of the source, unless noted: active = inhibition above about 50%; inactive = the rest.

SMILES	SR-BI DiI inh	dFosB act-1	SR-BI uptake up	CDK5 p35 inh	Dyrk1A ADPGlo	NSD2 HMT inh	dFosB act-2
CCCCNC(=O)CC1S/C(=N/N=C/c2ccc(OC)cc2)NC1=O (stereo unspecified)	-10	1	10	1	.	-1	.
COc1ccccc1-n1c(SC)nc2c(sc(=S)n2-c2ccccc2)c1=O	-6	24*	6	-1	3	10	1
CCCCN(C)c1c(C)nc2ccc(C(=O)N(C)Cc3ccco3)cn12	.	.	.	.	.	4	.
Cc1ccc(C(=O)CN(CCCC(N)=O)C(=O)c2ccncc2)cc1	11	5	-11	-1	-1	.	.
COc1cc(C(=O)NCc2ccc(S(N)(=O)=O)cc2)ccc1OCC(=O)Nc1cccc(C(F)(F)F)c1	15	17*	-15	2	7	3	1
CN1/C(=C/C(=O)CSc2ccccc2C(=O)O)C(C)(C)c2ccccc21	.	19*	.	-1	-8	2	-1
CC(C)C(=O)Nc1cc(-c2nc3ncccc3o2)ccc1Cl	6	-5	-6	1	3	-1	.
O=C(Nc1cccc(O)c1)c1cc(-c2ccc3c(c2)OCO3)on1	-3	33*	3	2	-1	22	0
O=C(Nc1ccc(OC(F)(F)F)cc1)N1CCN(c2ccnc3cc(Cl)ccc23)CC1	53	39*	-53	1	.	18	-4
COc1ccccc1NS(=O)(=O)c1ccc(NC(=O)N2CCCCC2)cc1	-9	-12	9	-1	-3	1	.
CCOc1cccc2sc(NC(=O)c3ccc(Br)s3)nc12	31	33*	-31	-2	2	.	7
CCC(=O)Nc1nnc(SCc2ccc(F)cc2)s1	-9	3	9	0	7	-1	.
O=C(NCC(c1ccccc1)c1ccccc1)[C@H](Cc1ccccc1)NC1(C(=O)NC2CCCCC2)CCCCCC1	.	.	.	.	.	3	.
CC(=O)c1cccc(NC(=O)CCN2C(=O)C3CC=CCC3C2=O)c1 (stereo unspecified)	15	-2	-15	-6	-8	1	.
CC(=O)c1c(C)[nH]c(C(=O)OCC(=O)c2ccc3c(c2)NC(=O)CO3)c1C	39	30*	-39	-1	.	0	4
Cn1cc(S(=O)(=O)N2CCN(c3ccccc3F)CC2)c(=O)n(C)c1=O	-3	-3	3	0	-4	.	.
Cc1ccc(C(=O)NCC(=O)Nc2ccc(C)c(S(=O)(=O)Nc3ccc(Cl)cc3)c2)s1	23	36*	-23	-11	3	-3	0
COc1cc(/C=C2/SC(N)=NC2=O)ccc1Oc1ccc([N+](=O)[O-])cc1[N+](=O)[O-]	-7	?	7	2	38	-1	.
COc1ccc(S(=O)(=O)N(CC(=O)NCc2ccccn2)c2ccc(Cl)cc2)cc1	.	-6	.	-2	3	.	.
COc1cc(/C=N/NC(N)=O)ccc1OCC(=O)Nc1ccc(C)c(C)c1	35	?	-35	5	.	-1	.
COc1ccc(-c2csc(NC(=O)C3CCN(c4ncnc5sc(C)c(C)c45)CC3)n2)cc1OC	54	26*	-54	-1	18	-7	-2
CC(=O)Nc1ccc(S(=O)(=O)NCCSCc2cccc(Cl)c2)cc1	-11	-6	11	-1	-5	-1	.
O=C1CC(C(=O)Nc2ccc(Cl)cc2)S/C(=N\N=C\c2ccco2)N1 (stereo unspecified)	8	45*	-8	1	4	-1	0
Cc1cc(NC(=O)CSc2nc(N)c(NC(=O)c3ccc(F)c(F)c3)c(=O)[nH]2)no1	-29	57*	29	1	3	.	5
CCOc1ccc2nc(N(CCN(C)C)C(=O)c3cc4ccccc4cc3OC)sc2c1	28	48*	-28	.	.	0	8
SMILES	SR-BI DiI inh	dFosB act-1	SR-BI uptake up	CDK5 p35 inh	Dyrk1A ADPGlo	NSD2 HMT inh	dFosB act-2
O=C(CNC(=O)c1n[nH]c2ccccc12)Nc1ccc(F)c(F)c1F	-1	23*	1	0	.	-2	3
O=C(Nc1ccc2c(c1)N(S(=O)(=O)c1cccs1)CCC2)c1c(F)cccc1Cl	41	1	-41	2	-2	-2	.
COc1cccc(NC(=O)Nc2nnc(Cc3ccc(F)cc3)s2)c1	-13	29*	13	1	-2	-1	-1
O=C(COC(=O)/C=C/c1ccc(F)cc1)NC(=O)NCc1ccccc1	.	.	.	.	.	0	.
Cc1ccc(-n2c(Cc3cccs3)nnc2SCc2ccc(Br)cc2)cc1	.	.	.	.	.	1	.
CCOC(=O)N1CCN(S(=O)(=O)c2ccc(C(=O)N(CCCN(C)C)c3nc4ccc(CC)cc4s3)cc2)CC1	-23	32*	23	-2	1	3	1
CCN(CC)S(=O)(=O)c1ccc(-c2nnc(SCC(=O)Nc3ccc(OC)cc3)o2)cc1	.	107*	.	-4	2	0	1
Cc1cc(C)c(NC(=O)Cn2c(=O)n(Cc3ccco3)c(=O)c3ccccc32)c(C)c1	-5	64*	5	1	5	2	6
CC(C)C[C@H]1CNC(=S)N1CC1CCCN1C[C@H](Cc1ccccc1)N1C[C@H](Cc2ccc(O)cc2)N(CC2CCCCCC2)C1=S (stereo partly specified)	-17	57*	17	-3	.	.	7
O=c1nc(Nc2ccc(OCc3ccccc3)cc2)sc2ncccc12	5	20*	-5	0	-1	-1	-1
C(=C\c1nnc2c3ccccc3ncn12)/c1ccccc1	11	-40	-11	1	9	-4	.
COc1ccc(-c2csc(NC(=O)CSc3nnc4c(C)cc5ccccc5n34)n2)cc1	.	.	.	.	.	6	.
CN(C)CCN(C(=O)c1ccc2ccccc2c1)c1nc2c(F)cc(F)cc2s1	8	36*	-8	.	.	-5	7
CCN(CC)c1ccc(C(=C2C=CC(=[N+](CC)CC)C=C2)c2ccccc2)cc1	54	-11	-54	9	-2	27	.
CCC(=O)Nc1ccc(C(=O)CSc2nnc(-c3ccc(NS(=O)(=O)CC)cc3)o2)cc1OC	28	20*	-28	0	-2	.	0
CN(Cc1c(F)cccc1Cl)C(=O)c1ccc(NC(=O)CC2SC(N3CCCCC3)=NC2=O)cc1 (stereo unspecified)	11	-6	-11	0	-1	1	.

High-throughput results (PubChem BioAssay)
